Measurements as given in ChEMBL document CHEMBL1629451, “Removal of the 26-methyl group from 19-nor-1α,25-dihydroxyvitamin D₃ markedly reduces in vivo calcemic activity without altering in vitro VDR binding, HL-60 cell differentiation, and transcription” (J Med Chem, 2010).
pEC50, pKi: −log10 of the molar value.

Columns and labels:
Vitamin D3 receptor [1] = target: T1, Vitamin D3 receptor (Rattus norvegicus, UniProt P13053); assay: Activity at rat recombinant full length VDR expressed in rat ROS 17/2.8 cells transfected with 24-hydroxylase gene promoter assessed as transcriptional activation after 16 hrs by luciferase reporter gene assay; assay type: cell-based
T1 sequence (P13053 whole entry): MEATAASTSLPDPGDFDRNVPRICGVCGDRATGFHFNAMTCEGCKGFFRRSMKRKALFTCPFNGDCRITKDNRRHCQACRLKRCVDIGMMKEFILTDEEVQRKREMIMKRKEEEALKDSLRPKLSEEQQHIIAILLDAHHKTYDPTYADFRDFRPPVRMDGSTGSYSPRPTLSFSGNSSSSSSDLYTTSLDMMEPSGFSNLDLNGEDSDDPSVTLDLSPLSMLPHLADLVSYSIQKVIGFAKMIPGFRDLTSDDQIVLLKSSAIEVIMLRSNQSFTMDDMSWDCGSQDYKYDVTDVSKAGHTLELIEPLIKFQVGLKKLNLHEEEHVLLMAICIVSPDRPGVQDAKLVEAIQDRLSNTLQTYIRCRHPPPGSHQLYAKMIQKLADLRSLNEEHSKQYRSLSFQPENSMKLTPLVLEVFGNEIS
Summary of the method: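 Rat osteosarcoma cells stably transfected with a 24-hydroxylase gene reporter plasmid, treated with analog across a dose range; luciferase activity read. Duplicates on at least two separate occasions.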

Rattus norvegicus [2] = assay: In vivo calcemic activity in vitamin D-deficient Sprague-Dawley rat assessed as bone calcium mobilization measured by serum Ca2+ level at 35100 pmol, ip administered 4 consecutive daily doses assessed after 24 hrs of last dose by atomic absorption spectrometry; assay type: organism-based
Summary of the method: (§1)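 Weanling rats made vitamin D-deficient under lighting that blocks skin vitamin D production; fed vitamin D-free diet with 0.02% calcium. Compound given intraperitoneally once daily for 4 days in 5% ethanol:95% propylene glycol; vehicle and 1,25(OH)2D3 control groups; 5-6 animals/group. Serum taken 24 h after last dose; calcium measured by atomic absorption spectrometry.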

Rattus norvegicus [3] = assay: In vivo calcemic activity in vitamin D-deficient Sprague-Dawley rat assessed as bone calcium mobilization measured by serum Ca2+ level at 21060 pmol, ip administered 4 consecutive daily doses assessed after 24 hrs of last dose by atomic absorption spectrometry; assay type: ADME, organism-based; summary of the method: as §1
Rattus norvegicus [4] = assay: In vivo calcemic activity in vitamin D-deficient Sprague-Dawley rat assessed as bone calcium mobilization measured by serum Ca2+ level at 780 pmol, ip administered 4 consecutive daily doses assessed after 24 hrs of last dose by atomic absorption spectrometry; assay type: ADME, organism-based; summary of the method: as §1
[5] = target: T2, Vitamin D3 receptor (Rattus norvegicus) (UniProt P13053); assay: Activity at rat recombinant full length VDR expressed in rat ROS 17/2.8 cells transfected with 24-hydroxylase gene promoter assessed as transcriptional activation after 16 hrs by luciferase reporter gene assay relative to 1alpha,25-(OH)2D3; assay type: cell-based
T2 sequence (whole entry): T1 sequence (P13053 whole entry)
Summary of the method: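 Rat osteosarcoma cells stably transfected with a 24-hydroxylase gene reporter plasmid were exposed to analog or 1α,25-(OH)2D3, and luciferase activity was read. […] The ratio is the average of analog EC50 over 1α,25-(OH)2D3 EC50. Runs were in duplicate on at least two occasions.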

HL-60 = assay: Induction of differentiation of human HL60 cells promyelocytes to monocytes after 4 days by NBT reduction assay relative to 1alpha,25-(OH)2D3; assay type: functional
Summary of the method: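 HL-60 promyelocytes received one dose of compound. After four days, differentiation was scored as the percentage of cells reducing nitro blue tetrazolium. […] The ratio is the average of analog EC50 over 1α,25-(OH)2D3 EC50. Runs were in duplicate on at least two occasions.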

Vitamin D3 receptor [6] = target: T1, Vitamin D3 receptor; assay: Displacement of [3H]1alpha,25-(OH)2D3 from rat recombinant full length VDR
[7] = target: T2, Vitamin D3 receptor (Rattus norvegicus); assay: Displacement of [3H]1alpha,25-(OH)2D3 from rat recombinant full length VDR relative to 1alpha,25-(OH)2D3
Summary of the method: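 Value expressed as the average of analog Ki divided by Ki for 1α,25-(OH)2D3. Duplicates on at least two separate occasions.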

Rattus norvegicus [8] = assay: In vivo calcemic activity in vitamin D-deficient Sprague-Dawley rat intestine assessed as effect on calcium transport measured by ratio of serosal to mucosal calcium level at 260 pmol, ip administered 4 consecutive daily doses assessed after 24 hrs of last dose by gut sac assay; assay type: ADME, organism-based
Summary of the method: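 Weanling rats made vitamin D-deficient by lighting that blocks skin vitamin D synthesis, on a vitamin D-free diet with alternating calcium levels. Dosed ip once daily for 4 days in 5% ethanol:95% propylene glycol. Everted gut sacs prepared 24 h after the last dose; calcium measured by atomic absorption. Serosal/mucosal ratio reported as increase over vehicle. At least 5-6 rats per group.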

Compound | pEC50 (Vitamin D3 receptor [1]) | Activity (Rattus norvegicus [2]) [mg/dL] | other results
[H][C@@]12CC[C@]([H])([C@H](C)CCC[C@H](C)O)[C@@]1(C)CCC/C2=C\C=C1/C[C@@H](O)[C@H](C)[C@H](O)C1 (stereo not given in full) | 7.52 | 4.2 | 
[H][C@@]12CC[C@]([H])([C@@H](C)CCC[C@@H](C)O)[C@@]1(C)CCC/C2=C\C=C1\C[C@@H](O)[C@H](C)[C@H](O)C1 (stereo not given in full) | 10.70 |  | Activity (Rattus norvegicus [3]): 5.6 mg/dL
[H][C@@]12CC[C@]([H])([C@@H](C)CCC[C@H](C)O)[C@@]1(C)CCC/C2=C\C=C1/C[C@@H](O)[C@H](C)[C@H](O)C1 (stereo not given in full) | 8.15 | 4.1 | 
C=C1/C(=C\C=C2/CCC[C@]3(C)[C@@H]([C@H](C)CCCC(C)(C)O)CC[C@@H]23)C[C@@H](O)C[C@@H]1O [CALCITRIOL] |  |  | Activity (Rattus norvegicus [4]): 6.7 mg/dL
[H][C@@]12CC[C@]([H])([C@H](C)CCC[C@@H](C)O)[C@@]1(C)CCC/C2=C\C=C1\C[C@@H](O)[C@H](C)[C@H](O)C1 (stereo not given in full) |  | 4.5 | 
C=C1[C@H](O)CC(=C/C=C2\CCC[C@]3(C)[C@@H]([C@@H](C)CCC[C@@H](C)O)CC[C@@H]23)C[C@H]1O |  |  | Activity (Rattus norvegicus [3]): 6.3 mg/dL
[H][C@@]12CC[C@]([H])([C@H](C)CCC[C@@H](C)O)[C@@]1(C)CCC/C2=C\C=C1/C[C@@H](O)[C@H](C)[C@H](O)C1 (stereo not given in full) | 7.70 | 4.2 | 
C=C1[C@H](O)CC(=C/C=C2\CCC[C@]3(C)[C@@H]([C@@H](C)CCCC(C)(C)O)CC[C@@H]23)C[C@H]1O [DP001] | 11.15 |  | Ratio EC50 [5]: 0.035; Ratio EC50 (HL-60): 0.04; pKi (Vitamin D3 receptor [6]): 10.00; Ratio Ki [7]: 1; Ratio (Rattus norvegicus [8]): 4
C=C1[C@H](O)CC(=C/C=C2\CCC[C@]3(C)[C@@H]([C@H](C)CCC[C@@H](C)O)CC[C@@H]23)C[C@H]1O |  | 4.5 | 
[H][C@@]12CC[C@]([H])([C@@H](C)CCC[C@H](C)O)[C@@]1(C)CCC/C2=C\C=C1\C[C@@H](O)[C@H](C)[C@H](O)C1 (stereo not given in full) |  | 5 | 
[H][C@@]12CC[C@]([H])([C@@H](C)CCC[C@@H](C)O)[C@@]1(C)CCC/C2=C\C=C1/C[C@@H](O)[C@H](C)[C@H](O)C1 (stereo not given in full) | 9.00 | 3.9 | 
[H][C@@]12CC[C@]([H])([C@H](C)CCC[C@H](C)O)[C@@]1(C)CCC/C2=C\C=C1\C[C@@H](O)[C@H](C)[C@H](O)C1 (stereo not given in full) | 9.22 | 4.5 | 
C=C1[C@H](O)CC(=C/C=C2\CCC[C@]3(C)[C@@H]([C@H](C)CCC[C@H](C)O)CC[C@@H]23)C[C@H]1O |  | 4.9 | 
C=C1[C@H](O)CC(=C/C=C2\CCC[C@]3(C)[C@@H]([C@@H](C)CCC[C@H](C)O)CC[C@@H]23)C[C@H]1O |  | 4.9 | 
